Measured values taken from the RNAGym collection of RNA variant scans (doi:10.1126/science.aae0568).
Fewer inactive variants are shown than the library holds.

B1: tRNA (parent)
chain: GUUCCGUUGGCGUAAUGGUAACGCGUCUCCCUCCUAAGGAGAAGACUGCGGGUUCGAGUCCCGUACGGAACG

Variants of: B1
Assay: yeast fitness relative to wild type (ratio to wild type); higher = fitter; tRNA-Arg(CCU), competitive growth, 37 C, YPD
Summary of the method: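 Variants of the tRNA-Arg(CCU) gene, chemically synthesised with a 3% per-site mutation rate at 69 sites, were placed at the native genomic locus in Saccharomyces cerevisiae. The pooled strains were competed in YPD at 37°C for 24 hours in six parallel replicates. Gene amplicons from the start population and from each end population were read by 100-nucleotide paired-end sequencing. Darwinian fitness relative to wild type came from changes in genotype frequencies; genotypes needed ≥ 100 starting reads, and estimates < 0.5 were set to 0.5.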

Going from GUUCCGUUGGCGUAAUGGUAACGCGUCUCCCUCCUAAGGAGGAGACUGCGGGUUCGCGUCGCGUACGGAACG to GUUCCGUUGGCGUAAUGGUAACGCGUCUCCCUCCUAAGGAGUGGACUGCGGCUUCGAGUACCGUACGGAACG, the yeast fitness falls from 0.708 to no more than 0.5.

Going from GUUCCGUUGGCGUAAUGGUAACGCGUCUCCCUCCUAAGGAGGAGACUGCGGGUUCGAGUCCUGUACGGAACG to GUUCCGUUGGCGUAAUGGUAACGCGUCUCCCUCCUAAGGAGGAGACUGCGGGUUCGAGUCCGGUACGGAACG, the yeast fitness falls from 0.962 to 0.848.

Compared with GUUCCGUUGGCGUAAUGGUAACGCGUCUCCCUCCUAAGGAGGAGACUGCGGGUUAGAGUCCCGUACGGAACG, GUUCCGUUGGCGUAAUGGUAACGCGUCUCCCUCCUAAGGAGGACACUGCGGGUUCGAGUCCCGUCCGGAACG is lower in yeast fitness: 0.607 for the first, 0.563 for the second.

Going from GUUCCGUUGGCGUAAUGGUAACGCGUCUCCCUCCUAAGGAGGAGACAGCGGGCUCGAGUCCCGUACGGAACG to GUUCCGUUGGCGUAAUGGUAACGCGUCUCCCUCCUAAGGAGGAGGUUGCGGGUUCGAGUCCCGUACGGAACG, the yeast fitness rises from no more than 0.5 to 0.726.

First: GUUCCGUUGGCGUAAUGGUAACGCGUCUCCCUCCUAAGGAGGAGACUGCGGGUUCGAGUACCGUACGGAACG
Second: GUUCCGUUGGCGUAAUGGUAACGCGUCUCCCUCCUAAGGAGUGGACUGCGGGUUCGAGUCACGUACGGAACG
The yeast fitness of the first is lower: 0.512 for the first, 0.723 for the second.

Going from GUUCCGUUGGCGUAAUGGUAACGCGUCUCCCUCCUAAGGAGGAGACUGCGGGUUCGAGUCCCGUAGCGAACG to GUUCCGUUGGCGUAAUGGUAACGCGUCUCCCUCCUAAGGAGGAAACUGCGGGUUCGAGUCCCGUACGGAACG, the yeast fitness rises from no more than 0.5 to 0.962.

First: GUUCCGUUGGCGUAAUGGUAACGCGUCUCCCUCCUAAGGAGUGGACUCCGGGAUCGAGUCCCGUACGGAACG
Second: GUUCCGUUGGCGUAAUGGUAACGCGUCUCCCUCCUAAGGAGGAGACUGCGGGUUCGAGUCCCGUACCGAACG
The yeast fitness of the first is lower: 0.566 for the first, 0.947 for the second.

Going from GUUCCGUUGGCGUAAUGGUAACGCGUCUCCCUCCUAAGGAGGAGACUGCGGGUUCGAGUCCCGUACAGAACG to GUUCCGUUGGCGUAAUGGUAACGCGUCUCCCUCCUAAGGAGUUGACUGCGGGUUCGAGUCCCGUACGGAACG, the yeast fitness rises from 0.747 to 1.01.

First: GUUCCGUUGGCGUAAUGGUAACGCGUCUCCCUCCUAAGGAGGAGACAGCGGGUUUGCGUCCCGUACGGAACG
Second: GUUCCGUUGGCGUAAUGGUAACGCGUCUCCCUCCUAAGGAGUGGACUGCGGCUUCGAGUCCCGUACGGAACG
The yeast fitness of the first is higher: 0.631 for the first, no more than 0.5 for the second.

GUUCCGUUGGCGUAAUGGUAACGCGUCUCCCUCCUAAGGAGGAGACUGCGUGUUCGUGUCCCGUACAGAACG and GUUCCGUUGGCGUAAUGGUAACGCGUCUCCCUCCUAAGGAGUCGACUGCGGGUUCGAGUCCCGCACGCAACG cannot be ordered by yeast fitness: no more than 0.5 for the first, no more than 0.5 for the second.

Going from GUUCCGUUGGCGUAAUGGUAACGCGUCUCCCUCCUAAGGAGGAGACUGUGGGUUCGAGUCCCGUACGGAUCG to GUUCCGUUGGCGUAAUGGUAACGCGUCUCCCUCCUAAGGAGGAGACGGCGGGUUCGAGUCCCGUACGGAACG, the yeast fitness rises from 0.711 to 0.771.

Going from GUUCCGUUGGCGUAAUGGUAACGCGUCUCCCUCCUAAGGAGGAGACCGCGGGUUCGAGUCCCGUACGGAACG to GUUCCGUUGGCGUAAUGGUAACGCGUCUCCCUCCUAAGGAGGAGACUGCCGGUUCGAGUCCCGUACGGAACG, the yeast fitness falls from 0.959 to 0.634.

GUUCCGUUGGCGUAAUGGUAACGCGUCUCCCUCCUAAGGAGGAGACUACGGGUUCGAGUCCCGUACGCAUCG and GUUCCGUUGGCGUAAUGGUAACGCGUCUCCCUCCUAAGGAGGAGACUGCCGGUUCGAAUCCCGUACGGCACG cannot be ordered by yeast fitness: no more than 0.5 for the first, no more than 0.5 for the second.

Going from GUUCCGUUGGCGUAAUGGUAACGCGUCUCCCUCCUAAGGAGGAGACUGCGGGUUCGAGUCCUGUACGAAACG to GUUCCGUUGGCGUAAUGGUAACGCGUCUCCCUCCUAAGGAGUAGCCUGCGGGUUCGAGUCCCGUACGGACCG, the yeast fitness falls from 0.79 to 0.721.

GUUCCGUUGGCGUAAUGGUAACGCGUCUCCCUCCUAAGGAGGAGACUGCGGGUUCGAGUCACGUACAGAACG and GUUCCGUUGGCGUAAUGGUAACGCGUCUCCCUCCUAAGGAGGAGACUGCGGGUUCGAGUCCCGUACAAAACG cannot be ordered by yeast fitness: no more than 0.5 for the first, no more than 0.5 for the second.

First: GUUCCGUUGGCGUAAUGGUAACGCGUCUCCCUCCUAAGGAGGAGACUGCGGGUUCGAGUCCCGUACGGACCG
Second: GUUCCGUUGGCGUAAUGGUAACGCGUCUCCCUCCUAAGGAGGAGACUGCGGGUUCGAGUCCCGUACGGAGCG
The yeast fitness of the first is higher: 0.853 for the first, 0.693 for the second.

Going from GUUCCGUUGGCGUAAUGGUAACGCGUCUCCCUCCUAAGGAGGAGACUGCGGGUUCGAGUCCCGUACGAAACG to GUUCCGUUGGCGUAAUGGUAACGCGUCUCCCUCCUAAGGAGGAGACUGCGGGUUCGAGUCCCGUACGUAACG, the yeast fitness rises from 0.728 to 0.834.

Going from GUUCCGUUGGCGUAAUGGUAACGCGUCUCCCUCCUAAGGAGGACGCUGCGGGUUCGAGUCCCGUACGGAACG to GUUCCGUUGGCGUAAUGGUAACGCGUCUCCCUCCUAAGGAGGAGACUGCGGGUUCCAGUCCCGUACGGAACG, the yeast fitness falls from 0.723 to 0.595.

Going from GUUCCGUUGGCGUAAUGGUAACGCGUCUCCCUCCUAAGGAGGAGACUGCGGGUUCGACUCCCGUACGGAACG to GUUCCGUUGGCGUAAUGGUAACGCGUCUCCCUCCUAAGGAGGAGACAGCGGGUUCGAGUCCCGUAUGGAACG, the yeast fitness falls from 0.906 to 0.567.

GUUCCGUUGGCGUAAUGGUAACGCGUCUCCCUCCUAAGGAGGAGACUACGGGUUCGAGUCGCGUACGGAACG and GUUCCGUUGGCGUAAUGGUAACGCGUCUCCCUCCUAAGGAGGAGACUGCGAGUUCGCGCUCCGUACGGAACG cannot be ordered by yeast fitness: no more than 0.5 for the first, no more than 0.5 for the second.

Going from GUUCCGUUGGCGUAAUGGUAACGCGUCUCCCUCCUAAGGAGUCGACUGAGGGUUCGAGUCCCGUACGGAACG to GUUCCGUUGGCGUAAUGGUAACGCGUCUCCCUCCUAAGGAGGAGUCUGCGGGUUCGAGUCCCGUAUGGAACG, the yeast fitness rises from no more than 0.5 to 0.684.

First: GUUCCGUUGGCGUAAUGGUAACGCGUCUCCCUCCUAAGGAGGAGACUGCGGCUUCGAGUCCCGUACGGAACG
Second: GUUCCGUUGGCGUAAUGGUAACGCGUCUCCCUCCUAAGGAGGAGACUGCGGAUUCGAGUCCCGUACGGAACG
The yeast fitness of the first is lower: 0.574 for the first, 0.648 for the second.

GUUCCGUUGGCGUAAUGGUAACGCGUCUCCCUCCUAAGGAGGAGACUGCGGCUUCGAGUCCAGUACGGAACG and GUUCCGUUGGCGUAAUGGUAACGCGUCUCCCUCCUAAGGAGGAGACUGCGGGUUCGCGCCUCGUACGGAACG cannot be ordered by yeast fitness: no more than 0.5 for the first, no more than 0.5 for the second.

First: GUUCCGUUGGCGUAAUGGUAACGCGUCUCCCUCCUAAGGAGGAGACUGGGGGUCCGAGUCCCGUACGGAACG
Second: GUUCCGUUGGCGUAAUGGUAACGCGUCUCCCUCCUAAGGAGUAGCCUGCGGGUUCGAGUCCCGUACGGCACG
The yeast fitness of the first is lower: 0.536 for the first, 0.67 for the second.

First: GUUCCGUUGGCGUAAUGGUAACGCGUCUCCCUCCUAAGGAGGAGACUGCGGGUUCGAGUCCCGUAUGGAACG
Second: GUUCCGUUGGCGUAAUGGUAACGCGUCUCCCUCCUAAGGAGGAGACUGCGGGUUCGAGUCCCGUAGGGAACG
The yeast fitness of the first is higher: 0.814 for the first, 0.808 for the second.

Going from GUUCCGUUGGCGUAAUGGUAACGCGUCUCCCUCCUAAGGAGGAGACUGCCGGUUCGAGUCCCGUACGGCACG to GUUCCGUUGGCGUAAUGGUAACGCGUCUCCCUCCUAAGGAGGAGACUCCGGGUUCGAGUCCCGUACGGAACG, the yeast fitness rises from no more than 0.5 to 0.741.

Going from GUUCCGUUGGCGUAAUGGUAACGCGUCUCCCUCCUAAGGAGUAGCCUGCGGGUUCGAGUCCCGUACGGAACG to GUUCCGUUGGCGUAAUGGUAACGCGUCUCCCUCCUAAGGAGGAGACUGCGGCUUCGAGUCCCGUAUGAAACG, the yeast fitness falls from 1.17 to no more than 0.5.

GUUCCGUUGGCGUAAUGGUAACGCGUCUCCCUCCUAAGGAGGAGACUGCGGGUUCGAGUACAGUACGGAACG and GUUCCGUUGGCGUAAUGGUAACGCGUCUCCCUCCUAAGGAGGAGAUUGCGGCUUCGAGUCACGUACGGAACG cannot be ordered by yeast fitness: no more than 0.5 for the first, no more than 0.5 for the second.

Compared with GUUCCGUUGGCGUAAUGGUAACGCGUCUCCCUCCUAAGGAGGAGACUGCGGGUUCGAGGCCCGCAGGGAACG, GUUCCGUUGGCGUAAUGGUAACGCGUCUCCCUCCUAAGGAGUUGACUGCGGGUUCGGGUCCCGUACGGAUCG is higher in yeast fitness: no more than 0.5 for the first, 0.574 for the second.

Compared with GUUCCGUUGGCGUAAUGGUAACGCGUCUCCCUCCUAAGGAGGAGACUGCGGGUUCGAGUCCCCUACGGAACG, GUUCCGUUGGCGUAAUGGUAACGCGUCUCCCUCCUAAGGAGGAGACUGCGGGUUCAAGUCCCCUACGGAACG is lower in yeast fitness: 0.69 for the first, 0.51 for the second.

GUUCCGUUGGCGUAAUGGUAACGCGUCUCCCUCCUAAGGAGGAGUCUGCCGGUUCGAGUCCCGUACGGAACG and GUUCCGUUGGCGUAAUGGUAACGCGUCUCCCUCCUAAGGAGGAGACUGCGGCUUCGAGUCCCGUUCGGAACG cannot be ordered by yeast fitness: no more than 0.5 for the first, no more than 0.5 for the second.

Going from GUUCCGUUGGCGUAAUGGUAACGCGUCUCCCUCCUAAGGAGGAGACUGCGGGUUCGAGUCCCGUACGGUACG to GUUCCGUUGGCGUAAUGGUAACGCGUCUCCCUCCUAAGGAGGAGACUGCGGGUUCGAGUCCCGUACGGGACG, the yeast fitness falls from 0.959 to 0.749.

Going from GUUCCGUUGGCGUAAUGGUAACGCGUCUCCCUCCUAAGGAGGAGAAUGCGGGUUCGAGUCCCGUACGAAUCG to GUUCCGUUGGCGUAAUGGUAACGCGUCUCCCUCCUAAGGAGGAGACUGCGGCUUCGACUCCCGUACGGAACG, the yeast fitness falls from 0.568 to no more than 0.5.

GUUCCGUUGGCGUAAUGGUAACGCGUCUCCCUCCUAAGGAGGAGACUGUGGGUUCGAGUCCCGUAAGGAACG and GUUCCGUUGGCGUAAUGGUAACGCGUCUCCCUCCUAAGGAGGAGACUGCGGGUUCGAGUCGCGUAAGGAACG cannot be ordered by yeast fitness: no more than 0.5 for the first, no more than 0.5 for the second.

Going from GUUCCGUUGGCGUAAUGGUAACGCGUCUCCCUCCUAAGGAGGAGACUGCGGGUCCGAGUCCCGUACGGAACG to GUUCCGUUGGCGUAAUGGUAACGCGUCUCCCUCCUAAGGAGGAGACUGCGGGUACGAGUCCCGUACGGAACG, the yeast fitness falls from 0.815 to 0.612.

Compared with GUUCCGUUGGCGUAAUGGUAACGCGUCUCCCUCCUAAGGAGGAGACUGCGGGUCCGAGUCCCGUUCGGAACG, GUUCCGUUGGCGUAAUGGUAACGCGUCUCCCUCCUAAGGAGGAGACUGCGGGUUCGAGUCCCGUUCGGAACG is higher in yeast fitness: no more than 0.5 for the first, 0.689 for the second.

Going from GUUCCGUUGGCGUAAUGGUAACGCGUCUCCCUCCUAAGGAGGAGACUGCGGGUUCGAGUCCCGUCCGGAACG to GUUCCGUUGGCGUAAUGGUAACGCGUCUCCCUCCUAAGGAGGAGACUGCGGGUUCGAGUCCCGUACCGACCG, the yeast fitness falls from 0.755 to no more than 0.5.

Work on GUUCCGUUGGCGUAAUGGUAACGCGUCUCCCUCCUAAGGAGGACACUGCGGGUUCGCGUCCCGUACGGAACG yielded a yeast fitness of no more than 0.5.
